Measurements reported in article PMC7931189 (ACS Omega, 2021).
“Also recorded” adds a separate entry of the source.

Legend:
HCT-116 cells = assay: Nuclear DNA staining; format: cell-based, human; conditions: 0.1 mg/mL, 48 h, compared to nontreated control
How it was run: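 HCT-116 cells exposed to test compound at 0.1 mg/mL for 48 h alongside untreated controls. Cells then fixed in 4% paraformaldehyde, permeabilised with Triton X-100 in PBS and stained with DAPI. Nuclei imaged by confocal scanning microscopy at 200× magnification and scored for loss of staining, condensation and disintegration.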

[1] = test system: human colorectal carcinoma cells (HCT-116); assay: Antiproliferative activity by the MTT assay, HCT-116; format: cell-based; conditions: for IC50: Homo sapiens, HCT-116, 48 h, read-out: IC50 HCT-116; for inhibitory action on HCT-116 cells: MTT, 48 h post treatment, result in words
How it was run: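 HCT-116 cells grown in DMEM with L-glutamine, fetal bovine serum, selenium chloride and penicillin-streptomycin; exposed to test compound at 0.06–0.7 mg/mL for 48 h, untreated wells as control. MTT (5.0 mg/mL) added for 4 h, then DMSO; absorbance read at 570 nm. Percent viability calculated relative to control; one-way ANOVA with Student's t-test for p-values.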

| IC50 [1] | SMILES | nuclear staining / nuclear disintegration of DAPI stained HCT-116 cells (HCT-116 cells) | inhibitory action on HCT-116 cells [1] |
| --- | --- | --- | --- |
| 0.267 ± 0.03 mM | CN(C)c1ccc(C=NNC(=O)C(C)(C)C(O)c2ccc(Cl)cc2)cc1 (stereo not shown) [compound 3, 3-(4-chlorophenyl)-N′-(4-(dimethylamino)benzylidene)-3-hydroxy-2,2-dimethylpropanehydrazide] | significant loss (arrows) of staining; also recorded: significant loss of nuclear staining | showed inhibitory activities |
| 1.65 ± 0.06 mM | CC(C)(C(=O)NN)C(O)c1ccc(Cl)cc1 (stereo not shown) [compound 2, 3-(4-chlorophenyl)-3-hydroxy-2,2-dimethylpropanehydrazide] | – | showed inhibitory activities |
| 1.27 ± 0.04 mM | CC(C)(C(=O)O)C(O)c1ccc(Cl)cc1 (stereo not shown) [compound 1, 3-(4-chlorophenyl)-3-hydroxy-2,2-dimethylpropanoic acid] | – | showed inhibitory activities |
